This passage reports IC50 and Ratio results from ChEMBL document CHEMBL1124333, “Prostaglandin photoaffinity probes: synthesis and biological activity of azide-substituted 16-phenoxy- and 17-phenyl-PGF2 alpha prostaglandins” (J Med Chem, 1989).

Molecules are shown by their SMILES.

For test [1], the target named is T1, Prostaglandin F2-alpha receptor (Bos taurus, UniProt P37289). The test can be described thus: Binding potency towards Prostaglandin F2 alpha receptor (competitive binding) with natural [3H]-PGF 2 alpha in bovine corpora lutea plasma membranes (BCLM). Summed up:
(§1)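 Bovine corpora lutea were homogenized in ice-cold 10 mM Tris-HCl pH 7.0 with 250 mM sucrose, 1 mM CaCl2, BSA, indomethacin, DTT and protease inhibitors. Membranes were pelleted at 17339g and resuspended at about 1-2 mg protein/mL. They were diluted 1:1 with serum-free culture medium and incubated 90 min, to equilibrium, with [3H]PGF2α and competitor.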

Test [2] in a line: Relative ratio in comparison with PGF2-alpha in bovine corpus lutea membranes. Type of test: cell membranes.
A short description of test [3]: Relative ratio in comparison with PGF2-alpha in ovine luteal cells. The format is cell-based.
The nature of test [4]: Relative ratio in comparison with PGF2-alpha.
Test [5] has as its target T1, Prostaglandin F2-alpha receptor. The test is described as follows: Binding potency towards PGF-2 alpha receptor (competitive binding) with natural [3H]-PGF 2 alpha in bovine corpora lutea plasma membranes (BCLM). In outline: as §1

T1 sequence (P37289 whole entry): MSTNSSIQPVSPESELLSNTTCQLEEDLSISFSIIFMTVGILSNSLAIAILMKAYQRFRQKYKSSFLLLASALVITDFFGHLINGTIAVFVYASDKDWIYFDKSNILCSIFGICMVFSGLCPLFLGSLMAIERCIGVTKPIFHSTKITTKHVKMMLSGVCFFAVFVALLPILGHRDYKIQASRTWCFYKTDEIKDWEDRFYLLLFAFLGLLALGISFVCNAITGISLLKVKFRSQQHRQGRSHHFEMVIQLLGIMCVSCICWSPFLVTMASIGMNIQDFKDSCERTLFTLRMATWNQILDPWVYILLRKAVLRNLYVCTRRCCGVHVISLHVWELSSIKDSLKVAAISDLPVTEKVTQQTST

In turn, `[N-]=[N+]=Nc1ccc(CC[C@H](O)/C=C/[C@@H]2[C@@H](C/C=C\CCCC(=O)O)[C@@H](O)C[C@H]2O)cc1I` returned an IC50 in test [1] of 7 µM. The figures for the Ratio in test [2] and in test [3] were 50 and 8.1, respectively.
As to `[N-]=[N+]=Nc1ccc(OC[C@H](O)/C=C/[C@@H]2[C@@H](C/C=C\CCCC(=O)O)[C@@H](O)C[C@H]2O)c(O)c1`, in test [1], the IC50 came to 120 µM. Besides, the Ratio in test [2] was 860.
Turning to `[N-]=[N+]=Nc1ccc(CC[C@H](O)/C=C/[C@@H]2[C@@H](C/C=C\CCCC(=O)O)[C@@H](O)C[C@H]2O)c(O)c1`, the IC50 in test [1] is 220 µM. In addition, the Ratio was 1600 in test [2] and 140 in test [3].
Turning to `[N-]=[N+]=Nc1ccc(CC[C@@H](O)/C=C/[C@@H]2[C@@H](C/C=C\CCCC(=O)O)[C@@H](O)C[C@H]2O)cc1I`, in test [4], the Ratio was 490. In test [1], this molecule displayed an IC50 of 68 µM.
As for `[N-]=[N+]=Nc1cc(O)cc(OC[C@H](O)/C=C/[C@@H]2[C@@H](C/C=C\CCCC(=O)O)[C@@H](O)C[C@H]2O)c1`, the Ratio in test [3] amounted to 250.
As for `COC(=O)CCC/C=C\C[C@@H]1C(/C=C/[C@H](O)CCc2ccccc2)[C@H](O)C[C@@H]1O` (stereo not given in full), in test [2], the Ratio is 360. In test [5], the IC50 amounted to 50 µM.
Take `COC(=O)CCC/C=C\C[C@@H]1C(/C=C/[C@@H](O)CCc2ccccc2)[C@H](O)C[C@@H]1O` (stereo not given in full): the Ratio in test [2] came to 14. In addition, in test [5], the 50% inhibitory concentration (IC50) was 2 µM.

The IC50 is the concentration at which inhibition is half-maximal. Read a low IC50 as greater potency.
